The values that follow come from ChEMBL document CHEMBL3414516, “Novel pyridyl substituted 4,5-dihydro-[1,2,4]triazolo[4,3-a]quinolines as potent and selective aldosterone synthase inhibitors with improved in vitro metabolic stability” (J Med Chem, 2015).

Data set [1] deals with T1, Cytochrome P450 11B2, mitochondrial (Homo sapiens, UniProt P19099).
T1 sequence (P19099 whole entry): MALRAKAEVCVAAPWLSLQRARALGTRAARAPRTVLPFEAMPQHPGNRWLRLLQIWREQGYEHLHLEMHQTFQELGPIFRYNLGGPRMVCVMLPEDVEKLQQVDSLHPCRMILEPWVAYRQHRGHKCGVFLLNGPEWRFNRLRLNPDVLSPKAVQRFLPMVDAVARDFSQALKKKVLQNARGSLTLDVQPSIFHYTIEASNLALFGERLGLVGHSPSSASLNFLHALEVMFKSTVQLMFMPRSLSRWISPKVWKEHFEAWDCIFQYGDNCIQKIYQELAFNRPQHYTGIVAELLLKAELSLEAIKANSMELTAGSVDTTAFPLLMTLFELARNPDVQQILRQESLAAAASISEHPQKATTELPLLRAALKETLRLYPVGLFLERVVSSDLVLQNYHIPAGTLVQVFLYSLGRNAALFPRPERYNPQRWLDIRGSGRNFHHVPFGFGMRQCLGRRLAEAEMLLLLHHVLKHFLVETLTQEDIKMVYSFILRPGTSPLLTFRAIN
Kind of data set: Inhibition of human CYP11B2 expressed in V79 MZh cells using [14C]-deoxycorticosterone substrate incubated for 6 hrs by HPTLC method. In kind it is cell-based, V79MZh. A digest of the protocol:
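V79 MZh cells expressing human CYP11B1 or CYP11B2 were incubated 6 h with [¹⁴C]-deoxycorticosterone and inhibitor at various concentrations. Steroids were extracted with ethyl acetate, separated by HPTLC and quantified by phosphoimager.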

The species named for another data set is Homo sapiens. Kind of data set: Selectivity index, ratio of IC50 for human CYP11B1 to IC50 human CYP11B2.
Data set [2] in a line: Half life in human hepatic microsomes at 1 uM in presence of NADPH system by LC-MS/MS method. Format: ADME, Microsome. The settings on record: liver microsomes. In outline:
(§1)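 Pooled mixed-gender human liver microsomes at 0.5 mg/mL final protein in potassium phosphate–MgCl₂ buffer (100 mM, pH 7.4). Compound at 1 μM final with NADPH system, 37 °C. Samples at 2, 5, 15, 30 and 45 min, quenched with acetonitrile, vortexed, centrifuged, and supernatant analysed by LC–MS/MS.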
For orientation: Liver microsomes are a subcellular fraction often used to study metabolism.

Data set [3] can be described thus: Intrinsic clearance in human hepatic microsomes at 1 uM in presence of NADPH system by LC-MS/MS method. The settings on record: liver microsomes, read-out: CLH. Format: ADME. A digest of the protocol:
as §1

The next data set addresses T2, Aromatase (Homo sapiens, UniProt P11511).
T2 sequence (P11511 whole entry): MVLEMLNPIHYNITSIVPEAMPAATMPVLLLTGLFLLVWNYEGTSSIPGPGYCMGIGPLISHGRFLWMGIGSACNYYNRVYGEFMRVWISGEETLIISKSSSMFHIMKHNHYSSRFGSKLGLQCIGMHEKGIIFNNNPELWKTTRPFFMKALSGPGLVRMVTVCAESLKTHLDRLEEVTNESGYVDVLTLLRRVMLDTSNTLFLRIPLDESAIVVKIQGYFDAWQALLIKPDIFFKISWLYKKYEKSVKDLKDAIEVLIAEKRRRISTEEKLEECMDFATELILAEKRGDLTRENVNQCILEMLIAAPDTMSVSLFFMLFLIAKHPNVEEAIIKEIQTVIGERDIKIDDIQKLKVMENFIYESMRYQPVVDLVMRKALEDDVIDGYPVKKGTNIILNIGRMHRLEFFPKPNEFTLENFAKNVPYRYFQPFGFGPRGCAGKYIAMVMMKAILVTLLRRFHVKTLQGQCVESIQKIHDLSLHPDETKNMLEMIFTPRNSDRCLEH
Kind of data set: Inhibition of CYP19 in human placental microsomes using [1beta-3H]androstenedione substrate. Also noted: species or system Placenta.

Data set [4] deals with T3, Steroid 17-alpha-hydroxylase/17,20 lyase (Homo sapiens, UniProt P05093).
T3 sequence (P05093 whole entry): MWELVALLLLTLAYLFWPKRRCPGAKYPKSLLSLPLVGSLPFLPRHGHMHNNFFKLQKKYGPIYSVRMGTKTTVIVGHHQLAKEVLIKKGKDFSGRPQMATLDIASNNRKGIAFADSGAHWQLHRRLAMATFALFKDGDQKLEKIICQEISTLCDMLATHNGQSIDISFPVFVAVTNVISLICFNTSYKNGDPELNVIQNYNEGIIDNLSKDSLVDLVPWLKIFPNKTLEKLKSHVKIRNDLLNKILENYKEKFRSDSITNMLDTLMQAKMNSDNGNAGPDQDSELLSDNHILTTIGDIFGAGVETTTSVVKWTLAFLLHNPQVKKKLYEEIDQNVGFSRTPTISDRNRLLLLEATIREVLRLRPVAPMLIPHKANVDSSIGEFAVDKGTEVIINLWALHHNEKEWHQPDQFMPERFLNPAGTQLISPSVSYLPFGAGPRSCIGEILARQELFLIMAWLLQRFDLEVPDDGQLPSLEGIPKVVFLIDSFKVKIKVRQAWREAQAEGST
Kind of data set: Inhibition of human CYP17 expressed in Escherichia coli coexpressing human CYP17 and NADPH-P450 reductase.

The next data set addresses T4, Cytochrome P450 1A2 (Homo sapiens, UniProt P05177).
T4 sequence (P05177 whole entry): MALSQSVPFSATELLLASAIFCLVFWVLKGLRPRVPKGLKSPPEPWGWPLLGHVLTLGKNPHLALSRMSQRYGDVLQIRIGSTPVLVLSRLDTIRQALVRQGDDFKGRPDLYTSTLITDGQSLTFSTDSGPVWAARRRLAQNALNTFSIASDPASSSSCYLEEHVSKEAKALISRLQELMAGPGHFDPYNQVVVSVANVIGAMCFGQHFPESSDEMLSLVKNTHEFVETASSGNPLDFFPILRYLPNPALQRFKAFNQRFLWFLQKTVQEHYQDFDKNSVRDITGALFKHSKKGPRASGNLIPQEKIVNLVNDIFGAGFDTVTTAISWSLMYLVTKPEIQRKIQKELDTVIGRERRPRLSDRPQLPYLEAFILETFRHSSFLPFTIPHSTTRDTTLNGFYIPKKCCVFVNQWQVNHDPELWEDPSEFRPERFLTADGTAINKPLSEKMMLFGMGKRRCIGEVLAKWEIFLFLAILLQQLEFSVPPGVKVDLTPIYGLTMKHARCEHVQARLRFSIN
Kind of data set: Inhibition of human recombinant CYP1A2 using phenacetin substrate by LC-MS/MS method. In kind it is ADME. In outline:
(§2)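 Compounds tested in duplicate at six concentrations up to 50 μM. Acetonitrile quench at one time point, then LC–MS/MS of probe metabolites. Metabolites were normalized to vehicle controls and IC50 calculated.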

In another data set the target is Cytochrome P450 2C9 (Homo sapiens, UniProt P11712). Kind of data set: Inhibition of human recombinant CYP2C9 using diclofenac substrate by LC-MS/MS method. Format: ADME. In outline:
as §2

The target in the next data set is Cytochrome P450 2C19 (Homo sapiens, UniProt P33261). Kind of data set: Inhibition of human recombinant CYP2C19 using smephenytoin substrate by LC-MS/MS method. In kind it is ADME. In outline: as §2
Chain of Cytochrome P450 2C19 (P33261 whole entry): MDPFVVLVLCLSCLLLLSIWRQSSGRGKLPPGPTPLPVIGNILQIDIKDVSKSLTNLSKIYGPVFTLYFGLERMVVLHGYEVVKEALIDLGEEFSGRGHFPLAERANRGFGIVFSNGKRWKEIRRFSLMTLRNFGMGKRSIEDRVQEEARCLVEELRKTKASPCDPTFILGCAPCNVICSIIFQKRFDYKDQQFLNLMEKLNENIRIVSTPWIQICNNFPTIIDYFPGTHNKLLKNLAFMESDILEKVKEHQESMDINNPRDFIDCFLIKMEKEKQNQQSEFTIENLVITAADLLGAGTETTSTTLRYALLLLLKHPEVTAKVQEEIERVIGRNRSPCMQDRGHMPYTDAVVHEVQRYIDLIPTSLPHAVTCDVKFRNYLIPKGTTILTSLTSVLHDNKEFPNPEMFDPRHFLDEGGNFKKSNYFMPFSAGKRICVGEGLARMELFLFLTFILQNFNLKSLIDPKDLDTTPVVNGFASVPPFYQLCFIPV
Another data set addresses Cytochrome P450 2D6 (Homo sapiens, UniProt P10635). Kind of data set: Inhibition of human recombinant CYP2D6 using bufuralol substrate by LC-MS/MS method. In kind it is ADME. A digest of the protocol:
as §2

The target of the next data set is Cytochrome P450 3A4 (Homo sapiens, UniProt P08684). Kind of data set: Inhibition of human recombinant CYP3A4 using midazolam substrate by LC-MS/MS method. In kind it is ADME. In outline: as §2
Chain of Cytochrome P450 3A4 (P08684 whole entry): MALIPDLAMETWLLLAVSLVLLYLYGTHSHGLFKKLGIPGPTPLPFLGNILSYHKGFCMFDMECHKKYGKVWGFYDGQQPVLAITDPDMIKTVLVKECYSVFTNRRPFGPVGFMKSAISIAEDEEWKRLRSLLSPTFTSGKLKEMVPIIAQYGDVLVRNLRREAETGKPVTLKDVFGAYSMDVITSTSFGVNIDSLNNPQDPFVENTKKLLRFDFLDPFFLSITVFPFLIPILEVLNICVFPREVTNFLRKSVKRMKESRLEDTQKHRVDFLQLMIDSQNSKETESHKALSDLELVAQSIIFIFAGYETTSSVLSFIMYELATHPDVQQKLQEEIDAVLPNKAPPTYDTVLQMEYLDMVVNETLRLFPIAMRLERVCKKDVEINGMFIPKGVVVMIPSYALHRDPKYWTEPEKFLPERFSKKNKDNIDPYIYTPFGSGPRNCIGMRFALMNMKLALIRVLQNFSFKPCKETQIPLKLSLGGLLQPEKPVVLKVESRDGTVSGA
Data set [5] can be described thus: Stability in human hepatic microsomes assessed as unchanged compound level at 1 uM after 120 mins in presence of NADPH system by LC-MS/MS method. Format: ADME, Microsome. The conditions noted are these: liver microsomes, read-out: Stability.

Chain of Cytochrome P450 2C9 (P11712 whole entry): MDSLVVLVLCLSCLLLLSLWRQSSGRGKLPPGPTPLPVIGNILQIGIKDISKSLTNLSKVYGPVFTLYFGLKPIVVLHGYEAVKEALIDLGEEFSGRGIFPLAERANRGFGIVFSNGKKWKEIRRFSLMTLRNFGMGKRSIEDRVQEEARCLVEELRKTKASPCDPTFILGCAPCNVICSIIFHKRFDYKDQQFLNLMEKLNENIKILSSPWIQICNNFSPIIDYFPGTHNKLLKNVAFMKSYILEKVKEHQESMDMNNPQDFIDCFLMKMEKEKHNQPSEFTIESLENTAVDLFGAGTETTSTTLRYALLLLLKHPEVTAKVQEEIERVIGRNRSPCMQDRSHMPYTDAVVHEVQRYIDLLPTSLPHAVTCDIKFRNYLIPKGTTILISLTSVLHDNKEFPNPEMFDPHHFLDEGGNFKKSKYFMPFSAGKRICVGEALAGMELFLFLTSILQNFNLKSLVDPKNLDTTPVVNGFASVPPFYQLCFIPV
Chain of Cytochrome P450 2D6 (P10635 whole entry): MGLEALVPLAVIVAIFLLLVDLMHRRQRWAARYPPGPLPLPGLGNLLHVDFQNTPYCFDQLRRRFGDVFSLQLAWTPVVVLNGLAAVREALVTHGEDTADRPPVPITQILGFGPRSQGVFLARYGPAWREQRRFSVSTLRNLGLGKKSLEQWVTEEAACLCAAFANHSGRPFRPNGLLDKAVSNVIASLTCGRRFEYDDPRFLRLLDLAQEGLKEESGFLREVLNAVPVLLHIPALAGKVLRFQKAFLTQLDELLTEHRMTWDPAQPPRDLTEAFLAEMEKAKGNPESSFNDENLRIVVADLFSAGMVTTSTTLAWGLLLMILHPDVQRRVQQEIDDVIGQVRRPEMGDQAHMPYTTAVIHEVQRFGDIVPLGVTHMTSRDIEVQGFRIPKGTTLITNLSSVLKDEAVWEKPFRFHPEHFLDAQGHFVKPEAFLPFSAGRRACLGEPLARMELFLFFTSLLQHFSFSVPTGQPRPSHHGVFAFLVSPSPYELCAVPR

By IC50 is commonly meant the midpoint of a concentration-inhibition curve. A word on the half-life: it is the time in which the quantity being followed falls by half. For `Cc1nnc2n1-c1c(F)cc(-c3cncc(F)c3)cc1CC2`, the IC50 is 0.0897 µM in [1]; greater than 10 µM against Aromatase; greater than 10 µM in data set [4]; greater than 50 µM on Cytochrome P450 1A2; greater than 50 µM at Cytochrome P450 2C9; greater than 50 µM at Cytochrome P450 2C19. Also, the IC50 on Cytochrome P450 2D6 and on Cytochrome P450 3A4 was greater than 50 µM each time. Moreover, the Ratio IC50 in the data set listed under Homo sapiens was 329. For the same compound, the half-life at 1 µM in data set [2] was greater than 2 h. Further, the microsomal CLint at 1 µM in data set [3] worked out at 12 µL/min/mg.
With `Cc1ccncc1-c1cc(F)c2c(c1)CCc1nnc(C)n1-2`, the half-maximal inhibitory concentration (IC50) is 0.0042 µM in data set [1]; greater than 10 µM at Aromatase; greater than 10 µM in data set [4]; greater than 50 µM at Cytochrome P450 1A2; greater than 50 µM at Cytochrome P450 2C9; greater than 50 µM at Cytochrome P450 2C19. For the same compound, the IC50 at Cytochrome P450 2D6 and at Cytochrome P450 3A4 was greater than 50 µM throughout. Also, the Ratio IC50 in the data set filed under Homo sapiens was 422. Further, the half-life at 1 µM in data set [2] was greater than 2 h. In data set [3], the microsomal CLint at 1 µM amounted to 4 µL/min/mg. Further, the remaining at 2 h, 1 µM in [5] amounted to 80%.
